Reference: PMC7870562 (Bioorganic chemistry, 2020)

Legend:
A375 cells [1] = experiment: MTT cytotoxicity / cell viability assay, A375; format: cell-based, human; details: for IC50: Homo sapiens, A-375, 48 h; for selectivity index: IC50 melanocytes / IC50 A375
How it was run: (§1)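 Cells in 5–10% FBS/DMEM were seeded at 5×10³ per well, refed at 24 h and grown to 70% confluence. They were treated for 48 h at 37°C, 5% CO2 with two-fold serial dilutions of test compound in DMSO (≤0.1%), […], in 8–10 repeats. After MTT, absorbance was read at 562 nm. Viability was expressed relative to DMSO controls and IC50 derived by nonlinear regression. Data are mean ± SD of ≥5 independent experiments in octuplicates.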

SK-Mel-28 cells = experiment: MTT cytotoxicity / cell viability assay, SK-Mel-28; format: cell-based, human; details: for IC50: Homo sapiens, SK-MEL-28, 48 h; for selectivity index: IC50 melanocytes / IC50 SK-Mel-28
How it was run: as §1

Melanocyte = experiment: MTT cytotoxicity / cell viability assay, normal melanocytes; format: cell-based; details: Homo sapiens, 48 h
How it was run: as §1

A431 cells [2] = experiment: MTT cytotoxicity / cell viability assay, A431; format: cell-based, human; details: for IC50: Homo sapiens, A-431, 48 h; for selectivity index: IC50 HaCaT / IC50 A431
How it was run: as §1

UWBCC1 cells = experiment: MTT cytotoxicity / cell viability assay, UWBCC1; format: cell-based, human; details: for IC50: Homo sapiens, 48 h; for selectivity index: IC50 HaCaT / IC50 UWBCC1
How it was run: as §1

HaCaT = experiment: MTT cytotoxicity / cell viability assay, HaCaT keratinocytes; format: cell-based; details: Homo sapiens, 48 h
How it was run: as §1

c-Kit = c-Kit (Homo sapiens, UniProt P10721); experiment: In vitro kinase activity assay; format: biochemical
c-Kit, sequence (P10721 26-976): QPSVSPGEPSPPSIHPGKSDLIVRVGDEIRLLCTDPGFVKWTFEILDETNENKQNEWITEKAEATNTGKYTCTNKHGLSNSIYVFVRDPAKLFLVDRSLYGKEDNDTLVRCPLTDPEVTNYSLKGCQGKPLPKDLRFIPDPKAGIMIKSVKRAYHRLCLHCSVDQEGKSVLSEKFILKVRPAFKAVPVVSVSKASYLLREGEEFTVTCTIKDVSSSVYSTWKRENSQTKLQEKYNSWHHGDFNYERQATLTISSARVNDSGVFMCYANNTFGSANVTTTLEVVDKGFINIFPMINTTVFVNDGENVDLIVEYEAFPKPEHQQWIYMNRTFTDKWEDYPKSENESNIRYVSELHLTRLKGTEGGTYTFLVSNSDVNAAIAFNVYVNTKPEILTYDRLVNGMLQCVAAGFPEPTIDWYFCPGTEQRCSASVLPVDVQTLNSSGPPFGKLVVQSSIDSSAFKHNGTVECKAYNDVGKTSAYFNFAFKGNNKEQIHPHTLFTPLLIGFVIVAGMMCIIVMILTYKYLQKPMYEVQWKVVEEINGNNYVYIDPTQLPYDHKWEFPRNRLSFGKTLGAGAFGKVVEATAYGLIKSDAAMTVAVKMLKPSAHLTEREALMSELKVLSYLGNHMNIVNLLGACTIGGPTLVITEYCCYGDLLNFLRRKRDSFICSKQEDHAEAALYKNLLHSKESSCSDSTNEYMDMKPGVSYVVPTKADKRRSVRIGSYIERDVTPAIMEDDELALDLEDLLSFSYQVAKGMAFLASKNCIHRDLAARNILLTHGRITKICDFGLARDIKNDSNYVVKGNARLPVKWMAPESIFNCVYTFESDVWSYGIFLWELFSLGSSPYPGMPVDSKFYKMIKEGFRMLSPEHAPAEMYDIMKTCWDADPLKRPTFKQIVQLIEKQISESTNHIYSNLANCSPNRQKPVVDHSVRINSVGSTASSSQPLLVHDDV
How it was run: (§2)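 Kinase profiling was run at Reaction Biology. IC50 values came from 10-dose mode, three-fold serial dilutions starting at 100 μM. Reference inhibitors were co-assayed at 1 and 10 μM.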

CDK2/Cyclin A = CDK2/Cyclin A (Homo sapiens, UniProt P24941); experiment: In vitro kinase activity assay; format: biochemical; details: 10-dose, three-fold serial dilution from 100 μM
How it was run: as §2

CDK2/Cyclin E = CDK2/Cyclin E (Homo sapiens, UniProt P24941); experiment: In vitro kinase activity assay; format: biochemical; details: 10-dose, three-fold serial dilution from 100 μM
How it was run: as §2

mTOR/FRAP1 = mTOR/FRAP1 (Homo sapiens, UniProt P42345); experiment: In vitro kinase activity assay; format: biochemical; details: for IC50: mTOR/FRAP1 IC50, 10-dose, three-fold serial dilution from 100 μM
How it was run: as §2

A375 cells [3] = experiment: DAPI staining of apoptotic nuclei, A375; format: cell-based, human
How it was run: (§3)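 Equal numbers of cells were seeded in T-25 flasks and exposed to test compound at different concentrations for 36 h. Cells were PBS-washed, stained with DAPI in PBS and imaged by fluorescence microscopy at 10x and 1.6×10x. Apoptotic nuclei were scored by morphology and expressed as percentage of cells.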

A431 cells [4] = experiment: DAPI staining of apoptotic nuclei, A431; format: cell-based, human
How it was run: as §3

A375 and A431 cells [5] = experiment: Scratch wound healing assay; format: cell-based, human; details: A375 and A431, ½IC50, IC50, 2×IC50, 48 h; for inhibition of wound closure: vs untreated controls
How it was run: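 Confluent A375 or A431 monolayers in complete DMEM received two parallel scratches made with a 200-μL pipette tip, then were washed. Wells were treated at ½IC50, IC50 or 2×IC50 for 48 h. Wound area was measured by image analysis as a percentage of the initial cell-free area versus 0 h and 48 h controls. Data are mean ± SD of three independent experiments; one-way ANOVA with Dunn's test.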

A375 and A431 cells [6] = experiment: Colony formation assay; format: cell-based, human; details: A375 and A431, ½IC50, IC50, 2×IC50, concentration-dependent
How it was run: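 DMSO ≤0.1% v/v was the vehicle control. Cells were trypsinized and ~1000 reseeded per 10-cm2 plate, then grown 10–14 days drug-free at 37°C, 5% CO2, with medium renewed every 2–3 days. Colonies were stained with 0.5% Gentian violet in ~64% methanol/4% paraformaldehyde. Results are percent of control, mean ± SD of three independent experiments.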

A375 and A431 cells [7] = experiment: Western blot analysis of apoptosis, cell cycle and c-Kit markers; format: cell-based, human; details: A375 and A431, IC50 and 2×IC50, 48 h
How it was run: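 Cells were plated at 3×10⁵ overnight and treated at 0, IC50 or 2×IC50 (<0.1% DMSO) for 48 h. Lysates were made in ice-cold RIPA with protease/phosphatase inhibitors and PMSF (15 min), then run on SDS-PAGE. Blots were probed with primary antibodies at 1:250–1:1000 and HRP secondary at 1:2000. Bands were normalized to β-actin, GAPDH or Rab11 and given as % expression; three independent experiments, one-way ANOVA with Dunn's test.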

[8] = A375, treated 36 hours at ½IC50
[9] = A431, treated 36 hours at ½IC50

IC50 (c-Kit) [nM] | IC50 (CDK2/Cyclin A) [µM] | IC50 (CDK2/Cyclin E) [µM] | IC50 (mTOR/FRAP1) [µM] | Compound | IC50 (A375 cells [1]) [µM] | selectivity index (A375 cells [1]) | IC50 (SK-Mel-28 cells) [µM] | selectivity index (SK-Mel-28 cells) | IC50 (Melanocyte) [µM] | IC50 (A431 cells [2]) [µM] | selectivity index (A431 cells [2]) | IC50 (UWBCC1 cells) [µM] | IC50 (HaCaT) [µM] | DAPI (+) apoptotic cells (A375 cells [3]; A375, treated 36 hours at IC50) [%] | DAPI (+) apoptotic cells (A375 cells [3]; [8]) [%] | DAPI (+) apoptotic cells (A431 cells [4]; A431, treated 36 hours at IC50) [%] | DAPI (+) apoptotic cells (A431 cells [4]; [9]) [%] | selectivity index (UWBCC1 cells) | inhibition of wound closure (A375 and A431 cells [5]) | further results
90 | 4.77 | > 100 |  | Cc1cc([N+](=O)[O-])c2oc(-c3ccc(Br)cc3)c(O)c(=O)c2c1 [F20, 2-(4-Bromophenyl)-3-hydroxy-6-methyl-8-nitro-4H-chromen-4-one] | 6.3 ± 1 | 5.6 | 17 ± 3 | 2.1 | 35 ± 0.23 | 0.2 ± 0.1 | ~170 | 0.12 ± 0.11 | 34 ± 0.6 | 20.4 | 8.2 | 27.7 | 14.6 |  |  | inhibition of mTOR kinase activity (in words) (mTOR/FRAP1): did not substantively inhibit; scratched wound area closure (in words) (A375 and A431 cells [5]; dose-dependent): significantly decreased; percentage of colonies (in words) (A375 and A431 cells [6]): significantly reduced; expression level of pro-apoptotic protein Bax (A375 and A431 cells [7]): significantly increased; level of anti-apoptotic protein Bcl-2 (A375 and A431 cells [7]): decreased; protein expression levels of cyclin A2, cyclin E2 and CDK2 (A375 and A431 cells [7]): significantly suppress; protein expression levels of phosphorylated c-Kit (A375 and A431 cells [7]): significantly suppressed; protein expression levels of cleaved caspases −3, −7, −8 and PARP (A375 and A431 cells [7]; vs untreated controls): elevated
540 | 7.16 | 17.1 | 23.9 | Cc1ccc2c(=O)c(O)c(-c3cccc(Cl)c3)oc2c1 [F8, 2-(3-Chlorophenyl)-3-hydroxy-7-methyl-4H-chromen-4-one] | 8.4 ± 0.4 | 3.1 | 22 ± 3 | 1.1 | 26 ± 3.8 | 8.3 ± 2.1 | 2.7 | 6.7 ± 1.5 | 22 ± 0.2 | 11.3 | 6.5 | 12.8 | 5.84 | 3.3 |  | 

More lines, now with the values behind:

Compound | IC50 (c-Kit) [nM] | IC50 (CDK2/Cyclin A) [µM] | IC50 (CDK2/Cyclin E) [µM] | IC50 (mTOR/FRAP1) [µM] | IC50 (A375 cells [1]) [µM] | selectivity index (A375 cells [1]) | IC50 (SK-Mel-28 cells) [µM] | selectivity index (SK-Mel-28 cells) | IC50 (Melanocyte) [µM] | IC50 (A431 cells [2]) [µM] | selectivity index (A431 cells [2]) | IC50 (UWBCC1 cells) [µM] | IC50 (HaCaT) [µM] | DAPI (+) apoptotic cells (A375 cells [3]; A375, treated 36 hours at IC50) [%] | DAPI (+) apoptotic cells (A375 cells [3]; [8]) [%] | DAPI (+) apoptotic cells (A431 cells [4]; A431, treated 36 hours at IC50) [%] | DAPI (+) apoptotic cells (A431 cells [4]; [9]) [%] | selectivity index (UWBCC1 cells) | inhibition of wound closure (A375 and A431 cells [5]) | further results
O=c1c(O)c(-c2ccccc2)oc2cc(Br)ccc12 [F14, 7-Bromo-3-hydroxy-2-phenyl-4H-chromen-4-one] | 130 | 6.64 | 5.38 | > 100 | 15 ± 0.08 | 1.4 | 22 ± 4.3 |  | 24 ± 0.84 | 5.3 ± 2.1 | 4.5 | 3.3 ± 1.3 | 24 ± 0.2 | 10.9 | 6.2 |  | 6.92 | 7.3 |  | 
O=c1c(O)c(-c2cccc(Cl)c2)oc2ccc(F)cc12 [F17, 2-(3-Chlorophenyl)-6-fluoro-3-hydroxy-4H-chromen-4-one] | 1740 | 4.57 | 5.7 | 11.5 | 13 ± 1 | 2.5 | 25 ± 3.4 |  | 32 ± 0.72 | 10 ± 2.6 | 3.8 | 8.1 ± 1.2 | 38 ± 0.8 | 17.7 | 6.9 | 18.4 | 8.81 | 4.7 | 28–72% | 
COc1cccc(-c2oc3cc(C)ccc3c(=O)c2O)c1 [F9, 3-Hydroxy-2-(3-methoxyphenyl)-7-methyl-4H-chromen-4-one] | 120 | 2.95 | 1.78 | 1.42 | 12 ± 0.9 | 2.2 | 17 ± 1 | 1.5 | 26 ± 1.6 | 9.2 ± 0.7 | 2.9 | 9.4 ± 0.3 | 27 ± 0.3 | 18.2 | 7.5 | 19.1 | 7.93 | 2.9 | 28–72% | 
